Results collected from several papers.
Compare with care: the assays were run in different laboratories. Values after ≈ are worked out from the molar mass of the structure shown.

Compound | tested on | test | conditions | endpoint | value
Cc1ccc(/C=C2/SC(=Nc3ccccc3)NC2=O)c(C)c1 | HEK293 | cell growth or viability | – | IC50 | > 10 µM
O=C(Nc1ccccc1-c1ccc(F)c(F)c1)c1nccnc1C(F)(F)F | Rhizoctonia solani | microbial growth | – | EC50 | 0.2 µg/mL (≈ 0.527 µM)
Cc1[nH]c(C)c(C(F)(F)F)c(=O)c1-c1ccc(Oc2ccc(OC(F)(F)F)cc2)cc1 | HEK293 | cell growth or viability | – | IC50 | > 10 µM
COc1ccc(Sc2ccc(C)cc2)c(OC)c1OC | Leishmania braziliensis | parasite growth, MTT | 24 h, promastigote | IC50 | 40.3 µM
FC1CCN(C2(CNCc3ccc(-c4ccccc4Cl)o3)COC2)C1 (stereo not shown) | GBM6 | cell growth or viability | 30 µM, 48 h | viability | 47.4%
CC1=NN(CNC(=O)c2ccccn2)C(=O)C1=NNn1c(-c2ccccc2)nc2ccccc2c1=O | Trichophyton rubrum | microbial growth, broth dilution | – | MIC | 104 µM (≈ 50 µg/mL)
CN1CCCC(CN2CCN(Cc3ccc(-c4cccc(-c5nc6ccccc6[nH]5)c4)cc3)CC2)C1 (stereo not shown) | HEK293 | cell growth or viability | – | IC50 | > 10 µM
COc1ccc([S+]([O-])c2ccccc2)c(OC)c1OC (stereo not shown) | Leishmania braziliensis | parasite growth, MTT | 24 h, promastigote | IC50 | 62.6 µM
Cc1cccc2cc(CNCC3(N4CCCC4)COC3)cnc12 | T98G | cell growth or viability | 30 µM, 48 h | viability | 92.1%
COc1ccc(-c2nc3ncccn3c2NC(C)(C)CC(C)(C)C)cc1O | Leishmania amazonensis | parasite growth, MTT | 72 h, promastigote | IC50 | > 100 µM
O=C1NN=C(N=Cc2ccc(O)c(O)c2)C1=NNn1c(-c2ccccc2)nc2ccccc2c1=O | Trichophyton rubrum | microbial growth, broth dilution | – | MIC | 107 µM (≈ 50 µg/mL)
Cc1nc2ccc(-c3ccc(OC(F)(F)F)cc3)cc2c(O)c1C#N | HEK293 | cell growth or viability | – | IC50 | > 10 µM
COc1ccc(Nc2c(-c3ccc4c(c3)OCO4)nc3ncccn23)cc1 | Leishmania amazonensis | parasite growth, MTT | 72 h, promastigote | IC50 | > 100 µM
O=C(Nc1cccc(-c2cccc(-c3nc4ccccc4[nH]3)c2)c1)NC1CC1c1ccccc1 (stereo not shown) | HEK293 | cell growth or viability | – | IC50 | > 10 µM
CC(=O)NCN1N=C(C)C(=NNn2c(-c3ccccc3)nc3ccccc3c2=O)C1=O | Trichophyton rubrum | microbial growth, broth dilution | – | MIC | 120 µM (≈ 50 µg/mL)
CC(C)(C)Nc1c(-c2ccc3c(c2)OCO3)nc2ncccn12 | Leishmania amazonensis | parasite growth, MTT | 72 h, promastigote | IC50 | > 100 µM
